Target: T1, Sodium- and chloride-dependent GABA transporter 2 (Mus musculus, UniProt P31649)
T1 sequence (P31649 whole entry): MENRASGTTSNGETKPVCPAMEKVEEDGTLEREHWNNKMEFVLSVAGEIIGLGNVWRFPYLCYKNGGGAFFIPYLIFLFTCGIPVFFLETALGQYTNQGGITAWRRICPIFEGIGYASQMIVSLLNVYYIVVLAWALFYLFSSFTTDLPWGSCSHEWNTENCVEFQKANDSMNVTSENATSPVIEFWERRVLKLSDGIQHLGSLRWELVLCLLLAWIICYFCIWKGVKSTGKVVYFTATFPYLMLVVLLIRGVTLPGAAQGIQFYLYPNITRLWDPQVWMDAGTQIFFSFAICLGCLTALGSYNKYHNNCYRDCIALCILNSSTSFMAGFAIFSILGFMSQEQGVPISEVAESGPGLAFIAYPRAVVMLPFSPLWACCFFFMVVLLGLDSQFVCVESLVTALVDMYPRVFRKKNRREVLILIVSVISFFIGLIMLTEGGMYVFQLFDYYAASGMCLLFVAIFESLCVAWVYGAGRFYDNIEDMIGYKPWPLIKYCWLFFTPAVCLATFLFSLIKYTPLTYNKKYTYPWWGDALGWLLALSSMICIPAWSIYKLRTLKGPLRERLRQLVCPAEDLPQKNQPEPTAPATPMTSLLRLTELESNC
Experiment: Inhibition of mouse GAT2 expressed in HEK293 cells assessed as decrease in [3H]GABA uptake preincubated for 25 mins followed by [3H]GABA addition measured after 10 mins by liquid scintillation counting analysis
Summary of the method: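 [³H]GABA uptake assay in HEK cells expressing the mGAT subtype named in the line, run in triplicate. Potencies are given as pIC₅₀ ± SEM. No SEM is given where only one triplicate measurement was made. Where 100 µM test compound left uptake at or above 50% (pIC₅₀ ≤ 4.00), the percent remaining [³H]GABA uptake at 100 µM is reported instead.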

IC50 [µM]	SMILES
32.4	COc1ccc(C(OCCN2CCCC(C(=O)O)C2)(c2ccc(OC)cc2C)c2ccc(OC)cc2C)cc1 (centres undefined)
33.9	COc1ccc(C(CC#CCN2CCCC(C(=O)O)C2)(c2ccc(OC)cc2)c2ccc(OC)cc2)cc1 (centres undefined)
35.5	COc1ccc(C(C#CCCN2CCCC(C(=O)O)C2)(c2ccc(OC)cc2)c2ccc(OC)cc2)cc1 (centres undefined)
41.7	COc1ccc(C(C#CCN2CCCC(C(=O)O)C2)(c2ccc(OC)cc2)c2ccc3c(c2)OCO3)cc1 (centres undefined)

From BindingDB's records for doi:10.1016/j.bmc.2018.05.049 (2018)
